Source: ChEMBL document CHEMBL2163247, “Multitargeted drug development: Discovery and profiling of dihydroxy substituted 1-aza-9-oxafluorenes as lead compounds targeting Alzheimer disease relevant kinases” (Bioorg Med Chem Lett, 2012)
The source made the active and inactive calls. The rule behind the calls is not given here.

How the values were obtained:
[1] = Inhibition of CDK4/Cyclin D
In short: (§1)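 Ki values were calculated from measured IC50 values of kinase inhibition.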

[2] = molecular target: Cyclin-dependent kinase 5/CDK5 activator 1 (Homo sapiens, UniProt Q00535); test: Inhibition of CDK5/p25; type: protein-complex assay; in short: as §1
Sequence of Cyclin-dependent kinase 5/CDK5 activator 1 (Q00535 whole entry): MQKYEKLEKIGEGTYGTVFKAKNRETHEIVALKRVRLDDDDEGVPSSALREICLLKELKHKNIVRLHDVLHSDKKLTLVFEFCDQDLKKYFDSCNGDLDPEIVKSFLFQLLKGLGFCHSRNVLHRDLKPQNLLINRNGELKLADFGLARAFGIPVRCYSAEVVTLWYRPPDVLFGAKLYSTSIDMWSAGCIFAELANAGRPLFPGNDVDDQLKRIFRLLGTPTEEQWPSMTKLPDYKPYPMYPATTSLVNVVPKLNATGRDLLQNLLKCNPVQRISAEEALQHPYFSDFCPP
Sequence of Cyclin-dependent kinase 5/CDK5 activator 1 (Q15078 whole entry, further chain): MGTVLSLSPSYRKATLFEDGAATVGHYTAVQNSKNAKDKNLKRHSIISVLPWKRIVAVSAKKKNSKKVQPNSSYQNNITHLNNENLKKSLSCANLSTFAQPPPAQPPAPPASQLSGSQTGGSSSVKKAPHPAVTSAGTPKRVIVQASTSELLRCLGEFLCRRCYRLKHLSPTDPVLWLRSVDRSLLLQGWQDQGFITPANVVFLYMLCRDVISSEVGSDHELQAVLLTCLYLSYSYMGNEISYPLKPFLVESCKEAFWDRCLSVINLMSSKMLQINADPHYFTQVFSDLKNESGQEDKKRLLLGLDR

[3] = molecular target: Glycogen synthase kinase-3 beta (Homo sapiens, UniProt P49841); test: Inhibition of GSK3beta; in short: as §1
Sequence of Glycogen synthase kinase-3 beta (P49841 whole entry): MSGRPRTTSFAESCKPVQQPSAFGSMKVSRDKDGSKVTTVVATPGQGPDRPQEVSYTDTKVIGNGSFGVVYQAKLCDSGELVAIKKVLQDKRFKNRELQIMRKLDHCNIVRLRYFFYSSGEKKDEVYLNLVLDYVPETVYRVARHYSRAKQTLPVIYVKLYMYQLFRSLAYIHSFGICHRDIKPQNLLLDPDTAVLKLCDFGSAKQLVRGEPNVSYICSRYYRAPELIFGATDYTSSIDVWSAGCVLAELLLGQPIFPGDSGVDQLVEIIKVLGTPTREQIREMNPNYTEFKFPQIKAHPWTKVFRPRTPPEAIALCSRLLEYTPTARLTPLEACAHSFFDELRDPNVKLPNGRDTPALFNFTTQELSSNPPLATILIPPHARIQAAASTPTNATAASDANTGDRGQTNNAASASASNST

[4] = molecular target: Cyclin-dependent kinase 2/cyclin E (Homo sapiens, UniProt P24941); test: Inhibition of CDK2/Cyclin E; type: protein-complex assay; in short: as §1
[5] = molecular target: Cyclin-dependent kinase 1/cyclin B1 (Homo sapiens, UniProt P06493); test: Inhibition of CDK1/Cyclin B; type: protein-complex assay; in short: as §1
Sequence of Cyclin-dependent kinase 1/cyclin B1 (P06493 whole entry): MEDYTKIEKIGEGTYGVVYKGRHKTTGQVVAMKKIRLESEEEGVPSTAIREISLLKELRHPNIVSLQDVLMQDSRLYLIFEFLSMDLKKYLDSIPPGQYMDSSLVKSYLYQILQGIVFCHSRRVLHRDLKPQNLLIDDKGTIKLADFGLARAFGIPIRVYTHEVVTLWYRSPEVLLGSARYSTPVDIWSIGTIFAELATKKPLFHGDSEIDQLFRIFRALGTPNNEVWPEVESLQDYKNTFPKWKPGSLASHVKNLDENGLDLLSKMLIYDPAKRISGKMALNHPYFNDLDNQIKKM
Sequence of Cyclin-dependent kinase 1/cyclin B1 (P14635 whole entry, further chain): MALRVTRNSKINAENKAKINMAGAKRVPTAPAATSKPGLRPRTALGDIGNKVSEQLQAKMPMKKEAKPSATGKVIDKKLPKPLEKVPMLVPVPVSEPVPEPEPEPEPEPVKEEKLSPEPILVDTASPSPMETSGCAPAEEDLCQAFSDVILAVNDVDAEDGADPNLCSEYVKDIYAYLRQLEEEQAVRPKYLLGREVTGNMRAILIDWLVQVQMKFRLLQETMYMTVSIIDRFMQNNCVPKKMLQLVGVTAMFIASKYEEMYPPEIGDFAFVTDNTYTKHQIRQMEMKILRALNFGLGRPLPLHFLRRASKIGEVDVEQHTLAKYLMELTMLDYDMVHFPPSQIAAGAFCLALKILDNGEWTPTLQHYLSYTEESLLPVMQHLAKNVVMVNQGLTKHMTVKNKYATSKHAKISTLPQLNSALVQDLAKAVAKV

N2a [6] = test: Cytotoxicity against mouse N2A cells up to 90 uM by MTT assay; type: cell-based
In short: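 N2A cells were treated at up to 90 µM. MTT was added in triplicate to a final 1 mg/mL for 2 h. Medium was removed, formazan taken up in DMSO plus glycine buffer (0.1 M glycine, pH 10.5, 0.1 M NaCl), and absorbance read at 550 nm. Cells lysed with 1% Triton X-100 set 100% death; untreated cells served as reference.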

N2a [7] = test: Cytotoxicity against mouse N2A cells up to 90 uM by LDH assay; type: cell-based
In short: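 Membrane integrity in N2A cells was read as extracellular lactate dehydrogenase activity, at compound concentrations up to 90 µM. Absorbance was read at 492 nm 20 min after adding the reagent mixture and compared with compound-free cells.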

[8] = molecular target: Protein kinase C alpha type (Homo sapiens, UniProt P17252); test: Inhibition of PKCalpha
[9] = molecular target: Protein kinase C gamma type (Homo sapiens, UniProt P05129); test: Inhibition of PKCgamma
[10] = molecular target: T1, Protein kinase C epsilon type (Homo sapiens, UniProt Q02156); test: Inhibition of PKCepsilon
T1 sequence (Q02156 whole entry): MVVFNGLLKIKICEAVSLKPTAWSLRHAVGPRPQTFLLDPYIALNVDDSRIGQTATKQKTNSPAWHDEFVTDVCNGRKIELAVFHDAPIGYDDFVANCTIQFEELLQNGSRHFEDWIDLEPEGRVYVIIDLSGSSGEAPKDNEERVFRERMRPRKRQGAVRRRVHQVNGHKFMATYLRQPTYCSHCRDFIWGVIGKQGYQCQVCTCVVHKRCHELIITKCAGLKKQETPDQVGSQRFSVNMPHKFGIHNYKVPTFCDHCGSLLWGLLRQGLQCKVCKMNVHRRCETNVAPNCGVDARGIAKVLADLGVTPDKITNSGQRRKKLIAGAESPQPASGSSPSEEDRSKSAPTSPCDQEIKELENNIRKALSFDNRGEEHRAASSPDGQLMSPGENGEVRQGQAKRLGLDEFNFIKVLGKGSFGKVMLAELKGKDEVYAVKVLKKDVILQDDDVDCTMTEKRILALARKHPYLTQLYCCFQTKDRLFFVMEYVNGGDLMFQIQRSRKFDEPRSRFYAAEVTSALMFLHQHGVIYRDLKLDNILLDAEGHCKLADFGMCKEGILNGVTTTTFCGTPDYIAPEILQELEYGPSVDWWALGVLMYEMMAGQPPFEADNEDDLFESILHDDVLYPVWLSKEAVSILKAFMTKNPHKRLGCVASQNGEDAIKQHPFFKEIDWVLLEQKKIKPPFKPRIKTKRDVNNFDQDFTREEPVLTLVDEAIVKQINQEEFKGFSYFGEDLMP

[11] = molecular target: T2, Protein kinase C iota type (Homo sapiens, UniProt P41743); test: Inhibition of PKCiota
T2 sequence (P41743 whole entry): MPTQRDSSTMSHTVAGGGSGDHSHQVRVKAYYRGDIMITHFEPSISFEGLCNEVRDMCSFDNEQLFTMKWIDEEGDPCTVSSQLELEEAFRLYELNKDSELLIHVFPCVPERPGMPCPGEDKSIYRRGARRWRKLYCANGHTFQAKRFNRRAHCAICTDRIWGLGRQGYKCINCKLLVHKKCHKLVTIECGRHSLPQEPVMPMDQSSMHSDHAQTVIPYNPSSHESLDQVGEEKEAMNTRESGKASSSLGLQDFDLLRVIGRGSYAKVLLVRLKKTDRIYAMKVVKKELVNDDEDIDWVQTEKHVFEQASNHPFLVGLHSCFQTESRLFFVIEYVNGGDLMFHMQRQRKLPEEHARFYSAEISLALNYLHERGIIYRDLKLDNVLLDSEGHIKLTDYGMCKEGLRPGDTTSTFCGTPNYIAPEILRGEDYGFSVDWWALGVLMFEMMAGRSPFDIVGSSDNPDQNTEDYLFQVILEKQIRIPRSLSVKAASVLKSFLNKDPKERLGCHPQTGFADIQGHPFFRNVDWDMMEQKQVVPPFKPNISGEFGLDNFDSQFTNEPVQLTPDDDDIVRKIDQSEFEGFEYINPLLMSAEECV

[12] = molecular target: Vascular endothelial growth factor receptor 2 (Homo sapiens, UniProt P35968); test: Inhibition of VEGFR2
[13] = molecular target: Receptor tyrosine-protein kinase erbB-2 (Homo sapiens, UniProt P04626); test: Inhibition of ERBB2
Sequence of Receptor tyrosine-protein kinase erbB-2 (P04626 whole entry): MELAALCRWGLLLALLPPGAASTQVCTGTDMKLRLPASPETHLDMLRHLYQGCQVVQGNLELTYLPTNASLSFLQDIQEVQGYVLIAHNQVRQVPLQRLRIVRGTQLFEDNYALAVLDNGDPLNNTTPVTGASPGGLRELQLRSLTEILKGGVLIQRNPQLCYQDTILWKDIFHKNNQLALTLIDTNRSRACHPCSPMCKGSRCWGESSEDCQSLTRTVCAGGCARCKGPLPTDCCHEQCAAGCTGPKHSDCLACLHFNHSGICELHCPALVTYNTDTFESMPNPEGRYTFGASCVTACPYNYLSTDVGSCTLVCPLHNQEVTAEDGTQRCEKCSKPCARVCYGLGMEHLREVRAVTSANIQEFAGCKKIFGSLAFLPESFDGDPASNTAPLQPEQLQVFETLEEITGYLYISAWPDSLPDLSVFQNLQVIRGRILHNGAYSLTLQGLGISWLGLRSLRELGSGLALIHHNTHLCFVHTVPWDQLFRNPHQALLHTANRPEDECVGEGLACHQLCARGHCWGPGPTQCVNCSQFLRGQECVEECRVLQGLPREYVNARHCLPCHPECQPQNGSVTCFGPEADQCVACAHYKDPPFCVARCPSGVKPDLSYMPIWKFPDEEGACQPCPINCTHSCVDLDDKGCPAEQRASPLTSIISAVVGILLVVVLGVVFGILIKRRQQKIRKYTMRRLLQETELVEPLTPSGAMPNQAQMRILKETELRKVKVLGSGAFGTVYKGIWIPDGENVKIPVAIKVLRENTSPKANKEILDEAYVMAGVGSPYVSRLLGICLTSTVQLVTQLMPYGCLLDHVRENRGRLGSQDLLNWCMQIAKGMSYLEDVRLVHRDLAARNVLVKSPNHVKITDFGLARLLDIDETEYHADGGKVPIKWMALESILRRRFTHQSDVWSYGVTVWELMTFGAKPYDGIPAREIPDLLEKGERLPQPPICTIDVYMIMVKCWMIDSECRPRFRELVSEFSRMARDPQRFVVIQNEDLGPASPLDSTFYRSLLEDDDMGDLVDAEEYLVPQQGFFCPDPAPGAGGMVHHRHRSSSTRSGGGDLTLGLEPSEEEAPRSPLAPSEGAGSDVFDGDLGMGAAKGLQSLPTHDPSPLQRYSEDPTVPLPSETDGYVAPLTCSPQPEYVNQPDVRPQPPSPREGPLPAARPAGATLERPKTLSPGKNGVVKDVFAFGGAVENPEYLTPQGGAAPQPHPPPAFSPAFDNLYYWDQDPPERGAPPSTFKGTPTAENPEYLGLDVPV

Angiopoietin-1 receptor = Angiopoietin-1 receptor (Homo sapiens, UniProt Q02763); test: Inhibition of TIE2
CDK6/cyclin D1 = CDK6/cyclin D1 (Homo sapiens, UniProt Q00534); test: Inhibition of CDK6/Cyclin D1; type: protein-complex assay
Sequence of CDK6/cyclin D1 (P24385 whole entry): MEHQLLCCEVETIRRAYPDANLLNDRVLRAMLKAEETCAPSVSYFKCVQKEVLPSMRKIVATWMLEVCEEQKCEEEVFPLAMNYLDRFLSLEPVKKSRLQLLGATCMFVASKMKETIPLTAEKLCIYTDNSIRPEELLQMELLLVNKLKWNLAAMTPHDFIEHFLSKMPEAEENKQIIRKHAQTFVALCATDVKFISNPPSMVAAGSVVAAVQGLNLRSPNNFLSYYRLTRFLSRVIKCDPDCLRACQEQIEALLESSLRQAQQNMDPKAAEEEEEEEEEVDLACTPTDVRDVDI
Sequence of CDK6/cyclin D1 (Q00534 whole entry): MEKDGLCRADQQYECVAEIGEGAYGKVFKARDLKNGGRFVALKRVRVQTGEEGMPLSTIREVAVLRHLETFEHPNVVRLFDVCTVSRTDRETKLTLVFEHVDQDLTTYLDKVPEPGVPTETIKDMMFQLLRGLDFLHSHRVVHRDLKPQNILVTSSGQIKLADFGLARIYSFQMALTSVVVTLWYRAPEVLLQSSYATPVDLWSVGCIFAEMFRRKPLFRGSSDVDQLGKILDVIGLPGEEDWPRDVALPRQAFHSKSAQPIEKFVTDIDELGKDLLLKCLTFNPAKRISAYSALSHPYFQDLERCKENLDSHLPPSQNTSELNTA

Wee1-like protein kinase = Wee1-like protein kinase (Homo sapiens, UniProt P30291); test: Inhibition of WEE1
[14] = molecular target: Casein kinase I isoform alpha (Homo sapiens, UniProt P48729); test: Inhibition of Ck1alpha1
Sequence of Casein kinase I isoform alpha (P48729 whole entry, canonical isoform): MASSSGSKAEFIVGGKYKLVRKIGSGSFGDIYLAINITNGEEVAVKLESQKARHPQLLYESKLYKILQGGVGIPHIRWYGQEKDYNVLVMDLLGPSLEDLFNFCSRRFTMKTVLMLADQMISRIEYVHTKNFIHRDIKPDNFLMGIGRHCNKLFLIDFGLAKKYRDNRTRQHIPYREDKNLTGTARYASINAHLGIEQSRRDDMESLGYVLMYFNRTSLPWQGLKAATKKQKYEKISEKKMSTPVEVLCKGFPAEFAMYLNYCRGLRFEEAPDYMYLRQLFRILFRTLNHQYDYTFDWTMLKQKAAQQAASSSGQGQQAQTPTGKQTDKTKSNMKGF

[15] = molecular target: Cdk5-Cdk5r1 complex (Mus musculus) (UniProt P49615+P61809); test: Inhibition of CDK5/p25-mediated Tau S202/T205 phosphorylation in mouse N2A cells at 2.6 to 24 uM after 16 hrs by immunoblot analysis; type: cell-based
In short: (§2)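 Mouse N2A cells stably transfected with a 3-repeat tau construct were grown 24 h in DMEM/HAMs F-12 (pH 7.4), 5% FBS, 2 mM L-glutamine and gentamicin (37 °C, 5% CO2). They were then exposed 16 h to inhibitor diluted from a 25 mM DMSO stock (final DMSO ≤0.4%, also in controls). Lysate proteins were run on 8% SDS–PAGE, blotted to PVDF, and probed for phospho-Ser202/Thr205 tau.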

[16] = molecular target: Glycogen synthase kinase-3 beta (Mus musculus) (UniProt Q9WV60); test: Inhibition of GSK3beta-mediated Tau S202/T205 phosphorylation in mouse N2A cells at 2.6 to 24 uM after 16 hrs by immunoblot analysis; type: cell-based; in short: as §2
Sequence of Glycogen synthase kinase-3 beta (Mus musculus) (Q9WV60 whole entry, looked up): as the sequence (P49841 whole entry) above, with T390P, T392A, A400T, T402A counted along it

Row | Ki [1] [µM] | Ki [2] [µM] | Ki [3] [µM] | Ki [4] [µM] | Ki [5] [µM] | SMILES | other results
1 | 144 | > 1000 | > 1000 | > 1000 | > 1000 | COc1ccc2oc3ncc(O)c(-c4ccccc4)c3c2c1 | 
2 | 18.5 | 0.11 | 0.02 | 0.6 | 0.01 | Oc1ccc2oc3ncc(O)c(-c4ccccc4)c3c2c1 | Activity (N2a [6]): Non-toxic; Activity (N2a [7]): Non-toxic; Ki [8]: > 1000 µM; Ki [9]: > 1000 µM; Ki [10]: > 1000 µM; Ki [11]: > 1000 µM; Ki [12]: > 1000 µM; Ki [13]: > 1000 µM; Ki (Angiopoietin-1 receptor): > 1000 µM; Ki (CDK6/cyclin D1): 773 µM; Ki (Wee1-like protein kinase): > 1000 µM; Ki [14]: > 1000 µM; inhibition [15]: Active; inhibition [16]: Active
3 |  | 0.07 | 0.01 |  | 0.7 | Oc1cnc2oc3c4ccccc4c(O)cc3c2c1-c1ccccc1 | 
4 | 36.6 | > 1000 | 5.8 | 6.4 | 2.3 | Oc1ccc2oc3ncc(OCc4ccccc4)c(-c4ccccc4)c3c2c1 | 
5 | > 1000 | > 1000 | > 1000 | > 1000 | > 1000 | COc1ccc2oc3ncc(OC)c(-c4ccccc4)c3c2c1 | 

More lines, now with the values behind:

Row | SMILES | Ki [1] [µM] | Ki [2] [µM] | Ki [3] [µM] | Ki [4] [µM] | Ki [5] [µM] | other results
6 | COc1ccc2oc3ncc(OCc4ccccc4)c(-c4ccccc4)c3c2c1 | > 1000 | 26.1 | 0.02 | > 1000 | > 1000 | 
7 | COc1cnc2oc3ccc(O)cc3c2c1-c1ccccc1 | 93.6 | > 1000 | 14.8 | 24 | 5.3 | 
8 | Cc1cc2oc3ncc(OCc4ccccc4)c(-c4ccccc4)c3c2cc1O |  | 25.3 | 5.8 |  | 1.3 | 
9 | Oc1cc2c(oc3ncc(OCc4ccccc4)c(-c4ccccc4)c32)c2ccccc12 |  | 2.1 | 1.6 |  | 0.09 | 
